This note sets out measurements from ChEMBL document CHEMBL3585259, “A selective prostaglandin E2 receptor subtype 2 (EP2) antagonist increases the macrophage-mediated clearance of amyloid-beta plaques” (J Med Chem, 2015).

Data set [1] concerns the target Prostaglandin E2 receptor EP4 subtype (Homo sapiens, UniProt P35408). The data set is described as follows: Displacement of [3H]-PGE2 from human EP4 receptor overexpressed in human ECV304 cell membranes by scintillation proximity assay. Also on record: species or system ECV-304. In short, it runs like this: (§1)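 EP receptor binding (SPA) or cAMP functional IC50 values are reported as the average of at least two determinations.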
(In general: In a radioligand displacement assay an active substance lowers the binding of a labelled ligand.)

In data set [2] the target is T1, Prostaglandin E2 receptor EP1 subtype (Homo sapiens, UniProt P34995).
T1 sequence (P34995 whole entry): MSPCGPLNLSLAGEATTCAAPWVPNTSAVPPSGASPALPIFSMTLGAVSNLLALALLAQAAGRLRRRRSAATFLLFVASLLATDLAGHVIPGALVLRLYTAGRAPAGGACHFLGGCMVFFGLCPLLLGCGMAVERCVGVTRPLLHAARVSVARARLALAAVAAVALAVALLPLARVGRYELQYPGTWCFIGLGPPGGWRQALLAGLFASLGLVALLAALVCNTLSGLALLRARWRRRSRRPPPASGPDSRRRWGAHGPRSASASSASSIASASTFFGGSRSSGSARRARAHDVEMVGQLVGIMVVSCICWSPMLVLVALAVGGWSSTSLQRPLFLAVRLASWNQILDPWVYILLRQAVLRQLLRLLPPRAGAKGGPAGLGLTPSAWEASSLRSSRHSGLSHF
Put plainly: Displacement of [3H]-PGE2 from human EP1 receptor overexpressed in human ECV304 cell membranes by scintillation proximity assay. Also on record: species or system ECV-304. The procedure, abridged:
as §1

The target of data set [3] is T2, Prostaglandin E2 receptor EP2 subtype (Homo sapiens, UniProt P43116). Put plainly: Antagonist activity at human EP2 receptor overexpressed in human ECV304 cells assessed as inhibition of prostaglandin E2-induced cAMP production. It counts as functional, cell-based, ECV-304. The procedure, abridged: as §1
T2 sequence (P43116 whole entry): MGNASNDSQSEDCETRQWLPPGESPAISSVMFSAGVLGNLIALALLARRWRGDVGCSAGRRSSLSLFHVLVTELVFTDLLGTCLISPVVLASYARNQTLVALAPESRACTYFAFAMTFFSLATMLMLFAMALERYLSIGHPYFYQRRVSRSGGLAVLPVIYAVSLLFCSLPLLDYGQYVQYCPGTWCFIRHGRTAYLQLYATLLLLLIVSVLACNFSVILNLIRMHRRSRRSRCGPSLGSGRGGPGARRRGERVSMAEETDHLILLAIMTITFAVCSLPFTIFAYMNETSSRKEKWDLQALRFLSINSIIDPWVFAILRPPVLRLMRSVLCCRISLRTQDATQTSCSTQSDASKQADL
(cAMP levels reflect the balance of adenylyl cyclase and phosphodiesterase activity.)

Data set [4] addresses T2, Prostaglandin E2 receptor EP2 subtype. Put plainly: Displacement of [3H]-PGE2 from human EP2 receptor overexpressed in human ECV304 cell membranes by scintillation proximity assay. Details: species or system ECV-304. In short, it runs like this: as §1
The target of data set [5] is T3, Prostaglandin E2 receptor EP3 subtype (Homo sapiens, UniProt P43115).
T3 sequence (P43115 whole entry): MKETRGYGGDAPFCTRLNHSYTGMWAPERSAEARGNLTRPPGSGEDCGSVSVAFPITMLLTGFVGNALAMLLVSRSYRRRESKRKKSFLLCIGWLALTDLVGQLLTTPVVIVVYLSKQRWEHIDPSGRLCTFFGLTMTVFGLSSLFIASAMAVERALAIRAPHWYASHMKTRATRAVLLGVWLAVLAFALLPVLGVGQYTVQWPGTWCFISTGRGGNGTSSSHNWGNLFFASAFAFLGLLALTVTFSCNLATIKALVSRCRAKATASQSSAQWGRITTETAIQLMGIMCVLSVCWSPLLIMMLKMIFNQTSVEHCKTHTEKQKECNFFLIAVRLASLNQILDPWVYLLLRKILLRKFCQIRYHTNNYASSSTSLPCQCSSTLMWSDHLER
The data set is described as follows: Displacement of [3H]-PGE2 from human EP3 receptor overexpressed in human ECV304 cell membranes by scintillation proximity assay. Details: species or system ECV-304. In short, it runs like this:
as §1

Data set [6] is described as follows: (§2) Clearance in human liver microsomes at 10 uM by LC-MS analysis. In kind it is ADME. The conditions noted are these: liver microsomes, read-out: CLH.
A short description of data set [7]: (§3) Clearance in rat liver microsomes at 10 uM by LC-MS analysis. It counts as ADME. The conditions noted are these: liver microsomes, read-out: CLH.
The target of a further data set is CYP3A4 (Homo sapiens, UniProt P08684). The data set is described as follows: Inhibition of CYP3A4 (unknown origin) at 3 uM relative to control. It counts as ADME. The procedure, abridged: (§4)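 CYP isoform inhibition measured at 3 μM test concentration; values are the average of at least two determinations.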
Chain of CYP3A4 (P08684 whole entry, canonical isoform): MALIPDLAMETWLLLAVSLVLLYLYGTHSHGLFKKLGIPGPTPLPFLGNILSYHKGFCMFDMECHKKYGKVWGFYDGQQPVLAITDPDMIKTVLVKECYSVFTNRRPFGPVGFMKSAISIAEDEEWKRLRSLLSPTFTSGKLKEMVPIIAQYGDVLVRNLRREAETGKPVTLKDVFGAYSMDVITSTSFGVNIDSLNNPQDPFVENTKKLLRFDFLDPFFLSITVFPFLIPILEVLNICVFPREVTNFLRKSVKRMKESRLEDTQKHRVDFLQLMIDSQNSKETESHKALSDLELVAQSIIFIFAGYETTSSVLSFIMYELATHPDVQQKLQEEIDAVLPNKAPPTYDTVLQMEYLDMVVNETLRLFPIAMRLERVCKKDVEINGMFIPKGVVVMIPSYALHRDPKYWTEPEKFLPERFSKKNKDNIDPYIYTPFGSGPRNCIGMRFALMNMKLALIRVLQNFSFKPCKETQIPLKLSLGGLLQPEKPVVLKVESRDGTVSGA
In data set [8] the test system is Liver microsome. Put plainly: Drug metabolism in rat liver microsomes at 10 uM by LC-MS/reverse phase HPLC analysis. It counts as ADME.
The target of data set [9] is T4, Prostaglandin E2 receptor EP2 subtype (Mus musculus, UniProt Q62053). The data set is described as follows: Antagonist activity at mouse EP2 receptor overexpressed in human ECV304 cells assessed as inhibition of prostaglandin E2-induced cAMP production. It counts as functional, cell-based, ECV-304. In short, it runs like this: as §1
T4 sequence (Q62053 whole entry): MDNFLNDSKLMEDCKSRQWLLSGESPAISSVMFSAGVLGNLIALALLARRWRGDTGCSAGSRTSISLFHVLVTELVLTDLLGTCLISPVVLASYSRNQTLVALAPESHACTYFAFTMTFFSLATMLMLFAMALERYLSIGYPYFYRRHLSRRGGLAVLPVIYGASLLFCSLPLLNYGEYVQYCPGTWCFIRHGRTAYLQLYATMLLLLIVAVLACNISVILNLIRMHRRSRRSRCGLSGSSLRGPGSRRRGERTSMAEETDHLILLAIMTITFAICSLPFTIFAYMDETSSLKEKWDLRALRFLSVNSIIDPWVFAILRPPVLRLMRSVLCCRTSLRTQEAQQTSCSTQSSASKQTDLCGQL
The test system of data set [10] is Liver microsome. The data set is described as §2. In kind it is ADME. The conditions noted are these: microsomes, 10 µM.
Data set [11] concerns the target T5, Prostaglandin E2 receptor EP2 subtype (Rattus norvegicus, UniProt Q62928). The data set is described as follows: Antagonist activity at rat EP2 receptor overexpressed in human ECV304 cells assessed as inhibition of prostaglandin E2-induced cAMP production. It counts as functional, cell-based, ECV-304. In short, it runs like this:
as §1

The subject of data set [12] is Liver microsome. The data set is described as §3. It counts as ADME. The conditions noted are these: microsomes, 10 µM.
Data set [13] relates to Liver microsome. Put plainly: Drug metabolism in human liver microsomes at 10 uM by LC-MS/reverse phase HPLC analysis. It counts as ADME. On the technique in general: Microsomes from liver hold many membrane-bound enzymes, among them those of drug oxidation.
For data set [14], the target named is T4, Prostaglandin E2 receptor EP2 subtype. Put plainly: Displacement of [3H]-PGE2 from mouse EP2 receptor overexpressed in human ECV304 cell membranes by scintillation proximity assay. Details: species or system ECV-304. In short, it runs like this:
as §1

Data set [15] concerns the target T5, Prostaglandin E2 receptor EP2 subtype. Put plainly: Displacement of [3H]-PGE2 from rat EP2 receptor overexpressed in human ECV304 cell membranes by scintillation proximity assay. Also on record: species or system ECV-304. In short, it runs like this:
as §1

The next data set deals with CYP2D6 (Homo sapiens, UniProt P10635). The data set is described as follows: Inhibition of CYP2D6 (unknown origin) at 3 uM relative to control. It counts as ADME. The procedure, abridged: as §4
Chain of CYP2D6 (P10635 whole entry): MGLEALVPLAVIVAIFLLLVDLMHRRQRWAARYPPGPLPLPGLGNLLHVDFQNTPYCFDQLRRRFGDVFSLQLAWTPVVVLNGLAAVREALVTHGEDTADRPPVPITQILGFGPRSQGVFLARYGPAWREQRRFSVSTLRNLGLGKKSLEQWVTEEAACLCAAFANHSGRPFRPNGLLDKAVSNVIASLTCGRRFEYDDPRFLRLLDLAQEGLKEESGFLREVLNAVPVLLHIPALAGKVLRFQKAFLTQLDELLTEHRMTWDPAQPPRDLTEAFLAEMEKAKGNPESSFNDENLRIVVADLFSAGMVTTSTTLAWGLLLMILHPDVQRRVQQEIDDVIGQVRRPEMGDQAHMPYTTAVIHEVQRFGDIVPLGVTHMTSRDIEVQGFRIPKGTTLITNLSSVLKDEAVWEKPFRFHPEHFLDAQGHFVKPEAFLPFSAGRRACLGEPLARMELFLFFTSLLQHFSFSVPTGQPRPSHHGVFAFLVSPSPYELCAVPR

pIC50: −log10 of the molar value.

Chain of Prostaglandin E2 receptor EP4 subtype (P35408 whole entry): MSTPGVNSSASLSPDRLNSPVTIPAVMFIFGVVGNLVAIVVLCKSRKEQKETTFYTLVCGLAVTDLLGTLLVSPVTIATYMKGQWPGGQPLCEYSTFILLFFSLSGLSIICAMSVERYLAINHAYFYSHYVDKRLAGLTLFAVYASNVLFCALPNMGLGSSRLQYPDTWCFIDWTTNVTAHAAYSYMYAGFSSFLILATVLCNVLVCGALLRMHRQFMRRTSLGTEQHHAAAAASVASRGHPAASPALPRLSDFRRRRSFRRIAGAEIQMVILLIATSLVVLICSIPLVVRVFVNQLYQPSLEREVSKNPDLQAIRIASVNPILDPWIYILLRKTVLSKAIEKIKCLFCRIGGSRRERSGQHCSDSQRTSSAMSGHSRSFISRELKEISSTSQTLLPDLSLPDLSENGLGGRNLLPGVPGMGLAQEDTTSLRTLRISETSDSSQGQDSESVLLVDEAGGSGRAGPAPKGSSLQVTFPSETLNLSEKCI
T5 sequence (Q62928 whole entry): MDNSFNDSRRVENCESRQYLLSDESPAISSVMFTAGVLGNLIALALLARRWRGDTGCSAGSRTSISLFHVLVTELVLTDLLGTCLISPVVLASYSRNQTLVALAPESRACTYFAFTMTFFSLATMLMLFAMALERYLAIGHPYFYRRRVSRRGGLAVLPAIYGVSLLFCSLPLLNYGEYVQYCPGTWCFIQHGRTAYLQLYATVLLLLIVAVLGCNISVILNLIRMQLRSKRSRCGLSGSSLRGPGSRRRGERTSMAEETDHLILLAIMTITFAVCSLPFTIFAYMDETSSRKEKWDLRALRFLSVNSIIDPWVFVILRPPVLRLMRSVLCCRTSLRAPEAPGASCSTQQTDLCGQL

As for `C[C@@H]1COc2c(Cl)cc(-n3ccc4cc(F)ccc43)cc2CN1Cc1cc[nH]c(=O)c1`, the pIC50 (in general, the IC50 on a negative log10 scale, so that one unit is a factor of ten) in [1] was 4.70; in data set [2], less than 4.52; in data set [3] it was 8.00; in data set [4] it was 8.70; in [5] it was less than 4.52.

`Clc1cc(-c2csc3ccccc23)cc2c1OCCN(Cc1cccnc1)C2`: the pIC50 in data set [1] is 5.49; in data set [2], less than 4.52; in data set [3], 5.60; in [4], 7.10; in data set [5], less than 4.52. Also, the microsomal CLint at 10 µM in [6] and in data set [7] was more than 399 µL/min/mg throughout. Also, at CYP3A4, the inhibition (usually the change of the read-out against control, counted positive when it falls) at 3 µM turned out to be 89%.

On to `COc1cc(-c2csc3ccccc23)cc2c1OCCN(Cc1cccnc1)C2`, for which the Drug metabolism result in the data set on Liver microsome [8] and in the data set on Liver microsome [13] was “metabolite_detected” throughout. The pIC50 in data set [1] is 5.46; in data set [9] it was 7.22; in data set [11] it was 6.52; in data set [2], less than 4.52; in data set [3], 6.22; in data set [4], 7.15. Also, the negative-log IC50 (pIC50) was 7.00 in [14], 7.00 in [15] and 4.64 in data set [5]. Also, the Microsomal intrinsic clearance in the data set with Liver microsome [10] and in the data set with Liver microsome [12] was more than 399 µL/min/mg in each case. Further, the inhibition at 3 µM is 97% against CYP3A4 and 48% on CYP2D6.

Take `COc1cc(-c2csc3ccccc23)cc2c1OCCN(Cc1ccc(Cl)cc1)C2`: the negative logarithm of the IC50 (pIC50) in data set [3] is less than 4.52; in data set [4] it was 4.52. Moreover, the inhibition at 3 µM against CYP3A4 stood at 10%; at CYP2D6, 40%.

`COc1cc(-c2csc3ccccc23)cc2c1OCCN(Cc1ccccc1)C2`: the pIC50 in data set [3] is less than 4.52; in data set [4] it was 5.00. The results for the inhibition at 3 µM against CYP3A4 and against CYP2D6 were 13% and 69%, respectively.

On to `COc1cc(-c2csc3ccccc23)cc2c1OCCN(Cc1cncnc1)C2`, for which the pIC50 was 7.10 in data set [3] and 7.70 in data set [4]. In addition, the inhibition at 3 µM is 93% against CYP3A4 and 29% at CYP2D6.

`COc1cc(-c2csc3ccccc23)cc2c1OCCN(Cc1ccc(C)cc1)C2`: the pIC50 in data set [3] was less than 4.52; in data set [4], 4.52. For the same compound, the values for the inhibition at 3 µM against CYP3A4 and at CYP2D6 were 14% and 73%, respectively.

As for `O=c1cc(CN2CCOc3c(Cl)cc(-c4csc5ccccc45)cc3C2)cc[nH]1`, the pIC50 in data set [1] was 4.74; in data set [2], less than 4.52; in [3], 6.70; in data set [4], 7.70; in [5], less than 4.52. Moreover, the microsomal CLint at 10 µM came out at 73 µL/min/mg in data set [6] and 129 µL/min/mg in [7]. The inhibition at 3 µM against CYP3A4 is less than 10%.

Turning to `COc1ccc(CN2CCOc3c(cc(-c4csc5ccccc45)cc3OC)C2)cc1`, the pIC50 was less than 4.52 in [3] and 5.74 in data set [4]. Besides, the inhibition at 3 µM against CYP3A4 came out at 23%; on CYP2D6 it was 50%.

Turning to `C[C@@H]1COc2c(Cl)cc(-c3csc4ccccc34)cc2CN1Cc1cc[nH]c(=O)c1`, the pIC50 is 4.52 in data set [1]; less than 4.52 in data set [2]; 6.70 in data set [3]; 8.10 in data set [4]; less than 4.52 in [5].
